Source: PubChem
Only a selection was taken, and hits are over-represented in it overall.
UPR CHOP act – activators of apoptotic arm of unfolded protein response (CHOP). CHO-CHOP luciferase reporter, UPR activation, luminescence; percent of tunicamycin response over DMSO baseline. activation, % at 10 µM. actives 0.34% (n = 330,000);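 active = at 10 µM dose, activation of 40% or more, normalized to positive control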
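Test system: CHO-CHOP cells, stable luciferase reporter of PERK-eIF2a-CHOP signalling | Quantity: 500 CHO-CHOP cells per well | Buffer or medium: F12 plus 10% serum | Compound dosing: 10 µM single point, 0.5% DMSO | Schedule: 6 h compound treatment, 37 °C | Signal: Luciferase luminescence | Control set: Tunicamycin high control, DMSO low control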
XBP1 UPR activ – activators of adaptive arm of unfolded protein response (XBP1). CHO-XBP1 luciferase reporter, IRE1-XBP1 UPR activation, luminescence; percent of tunicamycin response, DMSO as zero. activation, % at 20 µM. actives 0.33% (n = 330,000). AID 463104;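 active = versus positive control, 20 µM dose yields 30% or more activation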
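Test system: CHO-XBP1 luciferase reporter cells | Buffer or medium: Serum-containing F12 medium, 10% FBS | Schedule: 6 h compound exposure at 37 °C, 5% CO2 | Detection: Steady-Glo luciferase glow luminescence, 10 min after reagent addition | Read-out basis: Activation, % of tunicamycin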
V-ATPase pHluor – yeast V-ATPase proton transport regulation by pHLuorin; S. cerevisiae, pHLuorin cytosolic pH fluorescence; response, % at 10 µM; actives 0.37% (n = 350,000); AID 504577; in the data active = response mostly above about 7.3%, no sharp cut-off; inactive = mostly below about 5.4%; also: actives read high
CHOP inh – inhibitors of CHOP induction in ER stress response; AID 2732; CHO-K1 CHOP-promoter luciferase, tunicamycin-induced, 15-18 h; actives 3.8% (n = 220,000); inhibition, % at 10 µM;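 active = compounds that reduced the stress-induced luciferase reporter signal by more than about 70% of percent inhibition, limit read from the data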
TbMetRS inhib – Trypanosoma brucei MetRS inhibition; purified T. brucei MetRS, ATP depletion, Kinase-Glo luminescence; inhibition, % at 11.9 µM; actives 0.4% (n = 360,000); AID 624268;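 active = inhibition above a per-plate cutoff of the control wells' mean inhibition plus 3 SD, cut at about 5.5% in these data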
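Material: parasite MetRS enzyme / Replication: singlicate, one well per compound / Signal: luminescence of leftover ATP / Schedule: 2 h aminoacylation at 25 °C after 15 min preincubation / Medium: HEPES-MgCl2-KCl buffer plus DTT, spermine, BSA, pyrophosphatase / Doses: 11.9 µM single point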
UPR XBP1 confirm – adaptive UPR (XBP1) activation, confirmed | shares compounds with XBP1 UPR activ | CHO-XBP1 IRE1-XBP1 luciferase reporter, luminescence | activation, % at 20 µM | actives 63% (n = 1,000);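 active = reporter signal at least 30% of the positive control's activation in two or more of four replicate wells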
Numbers stand for hits; n = inactive; x = not tested or not shown.

SMILES | UPR CHOP act | XBP1 UPR activ | V-ATPase pHluor | CHOP inh | TbMetRS inhib | UPR XBP1 confirm
Cc1cc(NC(=O)c2cc(-c3ccncc3)nc3c(C)cccc23)no1 | n | 153 | n | x | n | 184
COc1ccc(C2NCCc3c2[nH]c2ccccc32)cc1COc1ccc(F)cc1 (stereo not drawn) | n | 32 | n | 75 | n | 39
CSc1nc2c(c(=O)[nH]1)C(c1cccc(Cl)c1)CC(=O)N2 (stereo not drawn) | n | n | n | n | n | x
CCCS(=O)(=O)NC(=O)C1(C)CCN(C(=O)c2cccc(C(F)(F)F)c2)C1 (stereo not drawn) | x | x | x | x | n | x
O=C(CN1CCCCCCC1)Nc1cccc(Cl)c1Cl | n | n | n | n | n | x
COc1ccc(-c2cc(C(F)(F)F)n3nc(C(=O)Nc4cc(C)on4)cc3n2)cc1OC | n | n | n | n | n | x
CCCc1ccc2ccc3ccccc3c2n1 | x | x | x | x | n | x
Cc1ccc(S(=O)(=O)c2cc3c(=O)n4cccc(C)c4nc3n(Cc3ccncc3)c2=N)cc1 | n | 49 | n | x | n | n
Cc1c(NC(=O)CSc2ccc(Cl)cc2)cccc1-c1nc2cc(Cl)ccc2o1 | n | 42 | n | n | n | 59
COC(=O)C1C(O)=C(C=Nc2cccc3ccccc23)C(=O)CC1(C)C (stereo not drawn) | n | 121 | n | n | n | 110
C[C@@H]1CN([C@H](C)CO)C(=O)CCCn2cc(nn2)CO[C@H]1CN(C)C(=O)Nc1cccc(C(F)(F)F)c1 | x | x | n | x | n | x
COc1ccc(-c2cc(C(F)F)n3ncc(C(=O)Nc4ccc(C(=O)N5CCOCC5)cc4)c3n2)cc1 | n | 33 | n | n | n | 52
CCOC(=O)c1[nH]c(C)c(C(=O)OCC(=O)Nc2sc3c(c2C#N)CCCCC3)c1C | n | 63 | n | 84 | n | n
CCOC(=O)c1ccc(N2Cc3ccccc3C2=NC(=O)c2cccc([N+](=O)[O-])c2)cc1 | n | 56 | n | x | n | n
Cc1cc(N2C(=O)C(=O)/C(=C(/O)c3ccc(F)cc3)C2c2ccc(Cl)cc2)no1 (stereo not drawn) | n | 33 | n | n | n | n
C=C(C)COc1ccc(-c2[nH]ncc2-c2ccc(OC)cc2)c(O)c1 | n | n | n | n | n | x
CCC(C(=O)NC(C)(C)C)n1c(-c2ccc3c(c2)OCO3)nc2ccccc21 (stereo not drawn) | x | x | x | x | n | x
COc1cc2nc(SCC(=O)NCc3ccco3)n(Cc3ccc(Cl)cc3)c(=O)c2cc1OC | n | 34.6 | n | 88.7 | n | n
CC(OC(=O)Cc1n[nH]c(=O)c2ccccc12)C(=O)Nc1cccc([N+](=O)[O-])c1 (stereo not drawn) | n | n | n | n | n | x
O=C(Nc1ccc(O)c2c(=O)cc(-c3ccccc3Cl)oc12)c1ccc(F)cc1 | n | n | n | n | n | x
CC(CC(=O)N(CCC1=CCCCC1)c1c(N)n(Cc2ccccc2)c(=O)[nH]c1=O)c1ccccc1 (stereo not drawn) | n | 40 | n | x | n | n
COc1ccc(Nc2cc(C)nc(N3CCOCC3)n2)cc1 | n | n | n | n | n | x
CC(C)(C)OC(=O)N1CCC[C@H]1C(=O)N1CCC[C@H]1C(=O)NCc1ccc(F)cc1F | x | x | x | x | n | x
Cc1ccc(S(=O)(=O)N2[C@H](c3cccc(Cl)c3)CC(=O)[C@@H]3CN(S(=O)(=O)c4ccccc4C)[C@H](c4ccc(Cl)cc4)C[C@@H]32)cc1 | x | x | n | x | n | x
COc1ccc(-c2csc(NC(=S)NC(=O)/C=C/c3ccco3)n2)cc1Br | n | 202 | n | n | n | 201
COCc1cc(C)nc(SCC(=O)c2ccc(O)c(O)c2)c1C#N | n | 40.6 | n | n | n | 43.0
NC(=S)N/N=C/c1coc2c(ccc3ccccc32)c1=O | x | x | n | n | n | x
Cc1cc(C(=O)NNC(=O)c2ccccc2[N+](=O)[O-])c(C)o1 | n | 59 | n | x | n | n
C[C@H]1[C@H](C)CC[C@]2(C(=O)O)CC[C@]3(C)C(=CC[C@@H]4[C@@]5(C)C[C@@H](O)[C@H](O)C(C)(C)[C@@H]5CC[C@]43C)[C@H]12 | n | 103.3 | n | 72.4 | n | 123.7
CCCc1nc2ccccc2c(=O)n1CCc1ccccc1 | n | n | n | x | n | x
